Screens: PubChem, several laboratories
NALP1 yeast inh – NALP1 inflammasome inhibitors in reconstituted yeast, colorimetric, S. cerevisiae, triplicate retest | S. cerevisiae NALP1/ASC/caspase-1 growth, X-gal OD620, 72 h | inhibition, % at 10 µM | 0.61% of 280,000 active | AID 2071, 2009; in the data active means inhibition mostly above about 24%, no sharp cut-off; inactive means mostly below about 32%
T cruzi inh – inhibitors of intracellular T. cruzi growth, primary screen, luminescence, NIH3T3 host cells; T. cruzi beta-gal in NIH3T3, 90 h; inhibition, % (concentration not given with the values); 1.4% of 300,000 active;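 active means mean inhibition across valid replicates above about 55%, limit read from the data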;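 further: signal also drops with host cell toxicity which is not excluded here; 0% = plate median of DMSO wells and 100% = zero luminescence signal; higher percent means less beta-gal luminescence so fewer parasites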
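System – NIH/3T3 host cells with β-galactosidase reporter T. cruzi · Doses – single 50 nL compound addition per well in DMSO · Reagent – 5000 T. cruzi trypomastigotes/well · Medium – Low-serum DMEM with 2% FBS · Timing – ≥90 h infection period, 3 h prior cell attachment · Evaluation – parasite load inhibition, % · Technique – GalScreen luminescence, 60 min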
Calb FLC – C. albicans growth inhibition with fluconazole, primary screen, CaCi-2 strain, Alamar Blue fluorescence | C. albicans CaCi-2 + fluconazole, 48 h | growth inhibition, % (test concentration not listed) | 0.57% of 300,000 active | AID 1979, 2009;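 active means growth inhibition above about 58% in most replicates, limit read from the data, passing the limit was not always enough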;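 further: all wells also contain fluconazole at 8 µg/ml as a sub-toxic cotreatment; 0% = median of DMSO wells and 100% = median of geldanamycin control wells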
L major viab – Leishmania major promastigote growth inhibition, primary screen | AID 1063, 2008 | 9% of 200,000 active | Leishmania major promastigotes, resazurin fluorescence viability | inhibition, % at 10 µM;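 further: promastigotes grown with compound for 44 hours at 28 °C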
PolyA inhibitor – polyadenylation inhibitors in yeast reporter cells, primary screen, luminescence, S. cerevisiae; S. cerevisiae SKY197-pL101 polyadenylation reporter, beta-gal luminescence; efflux-impaired pdr1/pdr3 knockout yeast; score 100 = 6 SD above DMSO; AID 1875, 2009; 0.02% of 300,000 active; activity score, % at 12 µM;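 active means lowest replicate activity score at least 50, where 100 means six control SD above control mean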;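 further: yeast exposed to compound for 9 h at 30 °C; higher score means more reporter readthrough which indicates perturbed polyadenylation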
NLRP3 yeast inh – NALP3 inflammasome inhibitors in reconstituted yeast, primary screen, luminescence, uHTS. AID 2825, 2010. Yeast reconstituted NLRP3/ASC/caspase-1, beta-gal luminescence, 24 h. inhibition, % at 10 µM. 0.39% of 330,000 active;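 active means inhibition of 50% or more; inactive means inhibition below 50%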;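 further: plate controls were induced DMSO wells for no effect and uninduced yeast grown without galactose for full effect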
NALP3 yeast conf – NALP3 inhibitors retested in yeast, confirmation, luminescence, single concentration; inhibition, % at 10 µM; yeast expressing human NALP3; AID 435006, 2010; 81% of 1,300 active; shares compounds with NLRP3 yeast inh; in the data active means inhibition above about 48%
Casp1 ASC ctr – CASP1-PYCARD signaling inhibition in yeast, confirmatory test, counterassay for NLRP3 inhibitor program, one-dose | inhibition, % at 10 µM | AID 488784, 2010 | shares compounds with NLRP3 yeast inh | yeast expressing Caspase-1-ASC, luminescence counter screen | 66% of 1,000 active
NALP3 yeast rt – NALP3 inhibitors in yeast, repeat test, confirmation, luminescence, single concentration, retest; shares compounds with NLRP3 yeast inh; yeast expressing human NALP3, luminescence read-out; inhibition, % at 10 µM; 53% of 1,000 active
An asterisk follows results filed as active; ? = inconclusive; nt = no result given. Only a selection was taken, and hits are over-represented in it overall. Unless noted, no stated cut-off is given here; in the data, active means inhibition above about 50%; inactive means the rest.

SMILES | NALP1 yeast inh | T cruzi inh | Calb FLC | L major viab | PolyA inhibitor | NLRP3 yeast inh | NALP3 yeast conf | Casp1 ASC ctr | NALP3 yeast rt
Fc1ccc(C(OCCN2CCN(CCCc3ccccc3)CC2)c2ccc(F)cc2)cc1 | nt | 36 | nt | nt | -32 | 50* | 59* | nt | nt
CN(C)C1=C(C#N)C(c2ccccc2)=NP(N(C)C)(N(C)C)=N1 | 1 | -1 | 5 | 12 | -4 | 7 | nt | nt | nt
C[C@]12CC[C@H](O)CC1=CC[C@@H]1[C@@H]2CC[C@@]2(C)[C@H]1CC[C@]2(C)O | nt | 19 | nt | nt | -1 | 59* | 67* | 59* | 47
Cc1ccc(C(C)C)c(OCC(=O)N2CCN(Cc3nc4cc([N+](=O)[O-])ccc4n3C)CC2)c1 | 34 | 10 | 13 | 97* | -7 | 16 | nt | nt | nt
CCCCCCCCCCCCCCCC[N+](C)(C)C | nt | 47 | 102* | nt | 13 | 60* | 53* | 55* | 59*
COc1cccc(NP(=O)(Oc2ccccc2)Oc2ccccc2)c1 | 33 | -70 | -14 | 22 | -6 | 11 | nt | nt | nt
O=CC(Br)P(=O)(N1CCOCC1)N1CCOCC1 (stereo unspecified) | 25 | -23 | -15 | nt | 14 | -5 | nt | nt | nt
O=c1ccc2cc3ccoc3c(O)c2o1 | nt | nt | nt | nt | nt | -25 | nt | nt | nt
CC(C(N)=O)N1CC(c2ccc(Cl)cc2)CC1=O (stereo unspecified) | -5 | 2 | nt | -1 | 10 | -5 | nt | nt | nt
O=C(O)Cn1cc(C(=O)c2ccccc2F)c2ccccc21 | 13 | -6 | 24 | nt | -9 | 19 | nt | nt | nt
C[C@]12CCC3C(CC[C@H]4CC(=O)CC[C@]34C)C1CCC2=O (stereo partly specified) | nt | nt | nt | nt | nt | 61* | 56* | nt | nt
C[C@]12C[C@H](O)[C@@H](O)CC1=CCC1C2CC[C@@]2(C)C1CC[C@@H]2O (stereo partly specified) | nt | nt | nt | nt | nt | 55* | 66* | nt | nt
C[C@H](O)[C@H]1CC[C@H]2[C@@H]3CCC4=CC(=O)CC[C@]4(C)[C@H]3CC[C@]12C | 32 | 9 | -1 | -6 | -11 | 52* | 73* | 42 | 40
C[C@]12CCC3C(CC[C@H]4C[C@H](O)CC[C@]34C)C1CCC2=O (stereo partly specified) | nt | nt | nt | nt | nt | 53* | 68* | nt | nt
COc1ccc(Cl)cc1C(=O)C1CCCN(CCO)C1 (stereo unspecified) | 13 | 18 | -7 | 4 | -6 | -1 | nt | nt | nt
CC(=O)[C@H]1CCC2C3CC[C@H]4C[C@@H](O)CC[C@]4(C)C3CC[C@@]21C (stereo partly specified) | nt | nt | nt | nt | nt | 49 | nt | nt | nt
CCN(CCNc1ccc([N+](=O)[O-])c2cccnc12)S(=O)(=O)c1ccc(Cl)cc1 | -3 | 35 | 6 | 89* | -31 | 50* | 65* | 37 | 34
COc1ccc(C(C)=O)cc1Cc1c(O)[nH]c(=S)[nH]c1=O | 11 | 1 | -1 | nt | -24 | 3 | nt | nt | nt
COc1ccc(CN2CCCCC2c2cccnc2)cc1C (stereo unspecified) | 37 | 52 | 13 | 44 | -10 | 14 | nt | nt | nt
CC(C)[C@H]1CC2C3CC=C4C[C@@H](O)CC[C@]4(C)C3CC[C@]2(C)[C@H]1O (stereo partly specified) | nt | nt | nt | nt | nt | 53* | 56* | nt | nt
BrCC1C[n+]2c(SCc3ccccc3)nc3sc4c(c3c2O1)CCCC4 (stereo unspecified) | 28 | -21 | -5 | nt | -6 | 15 | nt | nt | nt
CC(N)Cc1c[nH]c2c1ccc1ccccc12 (stereo unspecified) | 10 | 9 | -7 | nt | 2 | 13 | nt | nt | nt
C[C@]12CCC3C(CC[C@H]4C[C@@H](O)CC[C@]34C)C1C[C@H](Br)[C@@H]2O (stereo partly specified) | nt | nt | nt | nt | nt | 62* | 70* | nt | nt
CCC(=NCCCN(CC)CC)c1c(O)n(-c2ccccc2)c(=O)[nH]c1=O | -10 | 13 | -18 | 0 | 6 | 5 | nt | nt | nt
CC(N)C(=O)OC(C)(C)Cc1ccc(Cl)cc1 (stereo unspecified) | nt | nt | nt | nt | nt | 69* | 56* | 48 | 56*
SMILES | NALP1 yeast inh | T cruzi inh | Calb FLC | L major viab | PolyA inhibitor | NLRP3 yeast inh | NALP3 yeast conf | Casp1 ASC ctr | NALP3 yeast rt
O=C(COc1ccc(Br)cc1)N1CCN(Cc2ccc3c(c2)OCO3)CC1 | 30 | 9 | 5 | nt | 1 | 15 | nt | nt | nt
O=[N+]([O-])c1cc([As](=O)(O)c2ccc(O)c([N+](=O)[O-])c2)ccc1O | 13 | -5 | 1 | nt | -4 | 11 | nt | nt | nt
Cc1ccccc1-n1c(/C=C/c2ccccn2)nc2ccccc2c1=O | -5 | 32 | 1 | nt | -2 | 18 | nt | nt | nt
O=C(C1CC(c2ccccc2O)=NO1)N1CCC2(CC1)OCCO2 (stereo unspecified) | -4 | 4 | ? | 0 | -2 | -8 | nt | nt | nt
FC(F)(F)Oc1ccc(C2NCc3ccccc3-n3cccc32)cc1 (stereo unspecified) | 29 | 21 | -31 | nt | 0 | 43 | nt | nt | nt
O=[N+]([O-])c1cccnc1N1CCCNCC1 | 9 | 15 | -2 | nt | 3 | 6 | nt | nt | nt
O=c1oc2ccccc2c(O)c1[C@H]1c2ccc(O)cc2Oc2c1c(=O)oc1ccccc21 | nt | 18 | -4 | nt | -17 | 79* | 85* | 87* | 78*
CCCc1nnc(NC(=O)CCC(=O)N2CCN(CCOC(c3ccccc3)c3ccccc3)CC2)s1 | 19 | 19 | 11 | 15 | 15 | 12 | nt | nt | nt
O=[N+]([O-])c1ccc(N2CCCCCC2)c2ncccc12 | 8 | 9 | -16 | 22 | -33 | 54* | 56* | 53* | 52*
CC1CCN(c2cc(Br)c([N+](=O)[O-])cc2F)CC1 | nt | -4 | -4 | nt | 15 | 68* | 73* | 77* | 58*
C[C@]12CCC3C(CC[C@H]4C[C@H](O)CC[C@]34C)C1C[C@@H](CCCCl)[C@@H]2O (stereo partly specified) | nt | nt | nt | nt | nt | 57* | 62* | nt | nt
CC[C@]12CC[C@H](O)CC1=CCC1C2CC[C@]2(C)C(=O)CCC12 (stereo partly specified) | nt | nt | nt | nt | nt | 67* | 60* | nt | nt
Nc1c2c(nc3sc4c(c13)CCCCC4)CCCC2 | 67* | 11 | -12 | 93* | 11 | 63* | 79* | 39 | 40
